Source: ChEMBL document CHEMBL1140161, “Structure-activity relationships in 1,4-benzodioxan-related compounds. 9. From 1,4-benzodioxane to 1,4-dioxane ring as a promising template of novel alpha1D-adrenoreceptor antagonists, 5-HT1A full agonists, and cytotoxic agents” (J Med Chem, 2008)
The source made the active and inactive calls. The rule behind the calls is not given here.

What was measured:
[1] = target: T1, Alpha-1A adrenergic receptor (Homo sapiens, UniProt P35348); assay: Displacement of [3H]prazosin from human cloned alpha1A adrenoceptor expressed in CHO cells; type: cell-based
T1 sequence (P35348 whole entry): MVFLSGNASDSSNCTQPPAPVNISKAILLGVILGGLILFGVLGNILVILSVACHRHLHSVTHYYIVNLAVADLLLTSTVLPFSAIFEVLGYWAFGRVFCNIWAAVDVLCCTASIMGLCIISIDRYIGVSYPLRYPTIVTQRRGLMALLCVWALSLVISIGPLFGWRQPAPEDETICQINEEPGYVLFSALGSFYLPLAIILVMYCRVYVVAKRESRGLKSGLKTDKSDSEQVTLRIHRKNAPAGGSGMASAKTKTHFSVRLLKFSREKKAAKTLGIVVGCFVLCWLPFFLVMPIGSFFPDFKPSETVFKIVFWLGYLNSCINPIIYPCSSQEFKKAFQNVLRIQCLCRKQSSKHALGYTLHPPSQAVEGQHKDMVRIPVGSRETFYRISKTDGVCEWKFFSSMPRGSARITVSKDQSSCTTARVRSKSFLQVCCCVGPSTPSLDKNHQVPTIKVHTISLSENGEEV
Summary of the method: (§1)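 [3H]prazosin binding to cloned human α1-adrenoceptor subtypes expressed in CHO cell membranes. Affinity reported as pKi for each subtype.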

[2] = target: T2, Alpha-1D adrenergic receptor (Homo sapiens, UniProt P25100); assay: Displacement of [3H]prazosin from human cloned alpha1D adrenoceptor expressed in CHO cells; type: cell-based; summary of the method: as §1
T2 sequence (P25100 whole entry): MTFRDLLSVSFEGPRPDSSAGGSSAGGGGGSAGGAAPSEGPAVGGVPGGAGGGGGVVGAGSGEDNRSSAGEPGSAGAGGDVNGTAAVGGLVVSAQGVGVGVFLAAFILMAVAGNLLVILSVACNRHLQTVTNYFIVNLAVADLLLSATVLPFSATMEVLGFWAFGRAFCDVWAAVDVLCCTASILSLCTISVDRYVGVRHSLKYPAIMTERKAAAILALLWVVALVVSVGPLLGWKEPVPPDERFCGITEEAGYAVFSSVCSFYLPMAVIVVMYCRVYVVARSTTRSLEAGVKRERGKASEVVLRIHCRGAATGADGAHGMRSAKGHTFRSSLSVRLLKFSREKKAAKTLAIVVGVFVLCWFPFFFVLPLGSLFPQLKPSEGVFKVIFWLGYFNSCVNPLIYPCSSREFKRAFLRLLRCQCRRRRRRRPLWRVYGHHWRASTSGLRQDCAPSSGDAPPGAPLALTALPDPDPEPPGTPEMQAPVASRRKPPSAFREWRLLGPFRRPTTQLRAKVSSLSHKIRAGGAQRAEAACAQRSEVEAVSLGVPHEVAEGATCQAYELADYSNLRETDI

[3] = target: T3, Alpha-1A adrenergic receptor (Rattus norvegicus) (UniProt P43140); assay: Antagonist activity at alpha1A adrenoceptor in Wistar rat prostatic vas deferens assessed as inhibition of (-)-noradrenaline-induced contraction after 30 mins; type: functional, tissue-based
T3 sequence (whole entry): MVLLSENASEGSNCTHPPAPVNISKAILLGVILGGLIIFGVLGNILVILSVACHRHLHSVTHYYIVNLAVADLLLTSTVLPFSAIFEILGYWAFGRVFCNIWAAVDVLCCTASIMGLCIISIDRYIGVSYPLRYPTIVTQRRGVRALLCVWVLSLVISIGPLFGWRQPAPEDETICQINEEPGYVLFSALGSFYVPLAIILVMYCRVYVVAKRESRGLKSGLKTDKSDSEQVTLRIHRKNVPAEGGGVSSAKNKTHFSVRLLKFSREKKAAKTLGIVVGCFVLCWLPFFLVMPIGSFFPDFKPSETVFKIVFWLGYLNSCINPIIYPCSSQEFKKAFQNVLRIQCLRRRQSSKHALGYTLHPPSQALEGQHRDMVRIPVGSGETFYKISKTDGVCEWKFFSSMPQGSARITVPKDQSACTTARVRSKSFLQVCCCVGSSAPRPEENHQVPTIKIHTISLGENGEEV

[4] = target: T4, Alpha-1B adrenergic receptor (Rattus norvegicus) (UniProt P15823); assay: Antagonist activity at alpha1B adrenoceptor in Wistar rat spleen assessed as inhibition of (-)-phenylephrine-induced contraction after 30 mins; type: functional, tissue-based
T4 sequence (whole entry): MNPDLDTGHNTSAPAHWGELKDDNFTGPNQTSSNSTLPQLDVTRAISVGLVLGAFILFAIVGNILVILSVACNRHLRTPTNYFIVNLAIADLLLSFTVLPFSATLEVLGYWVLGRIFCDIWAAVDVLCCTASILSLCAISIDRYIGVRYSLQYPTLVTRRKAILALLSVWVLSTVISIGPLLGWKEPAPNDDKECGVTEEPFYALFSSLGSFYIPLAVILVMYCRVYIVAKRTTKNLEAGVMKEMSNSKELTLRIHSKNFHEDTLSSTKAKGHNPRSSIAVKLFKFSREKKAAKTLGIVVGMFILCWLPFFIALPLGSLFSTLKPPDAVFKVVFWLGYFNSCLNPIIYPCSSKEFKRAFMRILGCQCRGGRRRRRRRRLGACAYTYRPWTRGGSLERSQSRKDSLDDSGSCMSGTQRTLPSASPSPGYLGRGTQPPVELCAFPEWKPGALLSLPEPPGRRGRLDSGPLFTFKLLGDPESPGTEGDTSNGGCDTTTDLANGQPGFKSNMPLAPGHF

[5] = target: T5, Alpha-1D adrenergic receptor (Rattus norvegicus) (UniProt P23944); assay: Antagonist activity at Alpha-1D adrenoceptor in Wistar rat thoracic aorta assessed as inhibition of (-)-noradrenaline-induced contraction after 30 mins; type: functional, tissue-based
T5 sequence (whole entry): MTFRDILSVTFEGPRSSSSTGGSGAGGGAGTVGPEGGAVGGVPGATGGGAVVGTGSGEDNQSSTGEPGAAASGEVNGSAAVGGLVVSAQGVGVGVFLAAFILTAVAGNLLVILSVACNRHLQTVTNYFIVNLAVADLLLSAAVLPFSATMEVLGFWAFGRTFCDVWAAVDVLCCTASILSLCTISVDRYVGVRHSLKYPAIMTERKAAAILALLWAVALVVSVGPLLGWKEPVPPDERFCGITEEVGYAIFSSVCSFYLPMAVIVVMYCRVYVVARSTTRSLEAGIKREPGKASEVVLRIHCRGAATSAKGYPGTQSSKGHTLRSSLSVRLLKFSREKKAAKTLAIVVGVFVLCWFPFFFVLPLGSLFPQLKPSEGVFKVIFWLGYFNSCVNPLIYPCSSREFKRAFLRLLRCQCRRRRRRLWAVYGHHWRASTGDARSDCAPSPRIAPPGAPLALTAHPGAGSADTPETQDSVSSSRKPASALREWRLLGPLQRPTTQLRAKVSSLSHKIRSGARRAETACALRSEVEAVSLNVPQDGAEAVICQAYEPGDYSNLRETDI

PC-3 = assay: Cytotoxicity against human PC3 cells after 48 hrs by SRB assay; type: functional; conditions: for GI50 / TGI / CC50: PC-3, 48 h; for CC50: read-out: LC50 (the source's name)
Summary of the method: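 PC-3 human prostate cancer cells. Growth measured by sulforhodamine B staining following the NCI protocol. […] Values are means of quadruplicate determinations ± standard error (n = 5).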

| Compound | Ki [1] [µM] | Ki [2] [µM] | pKb [3] | pKb [4] | pKb [5] | GI50 (PC-3) [µM] | TGI (PC-3) [µM] | CC50 (PC-3) [µM] | Activity (PC-3) |
| --- | --- | --- | --- | --- | --- | --- | --- | --- | --- |
| c1ccc(OCCNC[C@@H]2CO[C@H](c3ccccc3)CO2)cc1 (relative stereo) | > 1 | 0.355 | 6.89 | 6.68 | 7.05 | 190 | 239 | > 300 |  |
| c1ccc(OCCNC[C@@H]2COCC(c3ccccc3)(c3ccccc3)O2)cc1 | 0.17 | 0.00363 | 6.93 | 7.84 | 7.6 | 1 | 3.9 | 6.2 |  |
| COc1ccccc1OCCNC[C@@H]1CO[C@@H](c2ccccc2)CO1 (relative stereo) | 0.158 | 0.0977 | 7.1 | 7.44 | 7.48 | 30.1 |  |  | inactive |
| COc1cccc(OC)c1OCCNC[C@@H]1COCC(c2ccccc2)(c2ccccc2)O1 | 0.339 | 0.0661 | 6.71 | 6.24 | 7.22 | 25.1 | 31.6 | 35 |  |
| COc1cccc(OC)c1OCCNC[C@@H]1COC[C@H](c2ccccc2)O1 (relative stereo) | 0.468 | > 1 | 6.42 | 5.84 | 6.55 | 79.4 | 178 | 282 |  |
| c1ccc(OCCNC[C@@H]2CO[C@@H](c3ccccc3)CO2)cc1 (relative stereo) | 0.537 | > 1 | 7 | 6.97 | 6.56 | 177 | 252 | > 300 |  |
| COc1cccc(OC)c1OCCNC[C@@H]1COC[C@@H](c2ccccc2)O1 (relative stereo) | > 1 | > 1 | 5.8 | 5.75 | 7.11 | 112 | 199 | 288 |  |
| COc1cccc(OC)c1OCCNC[C@@H]1CO[C@H](c2ccccc2)CO1 (relative stereo) | > 1 | > 1 | 5.96 | 6.7 | 6.08 | 199 | 251 | > 300 |  |
| COc1cccc(OC)c1OCCNC[C@@H]1COC(c2ccccc2)(c2ccccc2)CO1 | 0.0891 | 0.17 | 6.08 | 5.74 | 7.38 | 19.9 | 31.6 | 40 |  |
| COc1ccccc1OCCNC[C@@H]1COC[C@H](c2ccccc2)O1 (relative stereo) | 0.2 | 0.0437 | 6.57 | 7.4 | 7.2 | 79 | 158 | 251 |  |
| COc1cccc(OC)c1OCCNC[C@@H]1CO[C@@H](c2ccccc2)CO1 (relative stereo) | 0.513 | > 1 | 7.21 | 7.02 | 7.26 | 29 |  |  | inactive |
| c1ccc(OCCNC[C@@H]2COC[C@H](c3ccccc3)O2)cc1 (relative stereo) | > 1 | 0.0724 | 6.72 | 7.12 | 6.77 | 158 | 223 | 281 |  |
| COc1ccccc1OCCNC[C@@H]1CO[C@H](c2ccccc2)CO1 (relative stereo) | 0.437 | 0.0162 | 6.47 | 6.89 | 6.84 | 199 | 251 | > 300 |  |
| COc1ccccc1OCCNC[C@@H]1COC[C@@H](c2ccccc2)O1 (relative stereo) | 0.0871 | 0.0316 | 7.22 | 7.96 | 7.83 | 199 | 251 | > 300 |  |
